KCNQ1 act = potentiates or activates the human KCNQ1 potassium channel; P51787; CHO-K1 KCNQ1, thallium flux FluxOR fluorescence; stronger effect = higher value; B-score at 10 µM; 0.35% of 310,000 active; AID 2648;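 active means fluorescence ratio B-score, a plate-corrected score, at least three library SD, with initial intensity B-score within 5 SD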
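Assay system: CHO-K1 cells stably expressing KCNQ1. Medium: assay buffer for compound exposure, DMSO matched across wells. Timing: 37 °C overnight plating, 90-min dark dye load, 20-min compound pretreatment. Signal: kinetic FluxOR fluorescence, 10 s baseline plus 110 s post-stimulus.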
KCNK3 inh = human KCNK3 channel inhibition, primary screen. 0.84% of 340,000 active. B-score at 10 µM. CHO-KCNK3 thallium flux, FluxOR fluorescence; stronger effect = lower value. O14649;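 active means B-score under library mean minus 4 SD, starting fluorescence ratio at most library mean plus 5 SD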;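 further: more negative B-score means stronger inhibition of thallium flux through KCNK3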
Target sequence (O14649 whole entry, looked up): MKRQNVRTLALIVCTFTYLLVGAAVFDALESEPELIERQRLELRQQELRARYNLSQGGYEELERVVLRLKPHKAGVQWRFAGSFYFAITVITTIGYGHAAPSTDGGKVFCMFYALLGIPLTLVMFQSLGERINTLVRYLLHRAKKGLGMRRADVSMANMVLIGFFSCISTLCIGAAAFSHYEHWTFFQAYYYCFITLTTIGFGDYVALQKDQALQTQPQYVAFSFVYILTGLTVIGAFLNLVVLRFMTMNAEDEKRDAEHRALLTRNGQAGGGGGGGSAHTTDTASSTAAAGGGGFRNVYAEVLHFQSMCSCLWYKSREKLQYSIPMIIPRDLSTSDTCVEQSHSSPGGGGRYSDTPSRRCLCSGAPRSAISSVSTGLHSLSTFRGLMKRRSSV
hERG rescue = compounds protecting human hERG from proarrhythmic drug block | CHO-hERG, FluxOR thallium flux, dofetilide IC70 present | 0.51% of 310,000 active | activation (rescue from dofetilide block), less the hit threshold, % at 10 µM;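 active means activation above the mean of controls blocked by dofetilide plus 5 SD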;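 further: thallium influx through hERG after potassium depolarization seen as dye fluorescence rise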
Kir21 block = Kir2.1 (mouse) channel inhibition. B-score at 10 µM. 0.85% of 310,000 active. HEK293-Kir2.1, FluxOR thallium flux fluorescence; stronger effect = lower value;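 active means fluorescence ratio B-score at or below minus 3 SD of library scores, with starting-brightness B-score within 2 SD, cut at about -4.2 in these data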;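 further: channel flux triggered by added potassium and thallium sulfate stimulus; B-score of peak minus minimum fluorescence over baseline after thallium stimulus; more negative B-score means stronger Kir2.1 block with less thallium influx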
KCNK9 block = blocks the human KCNK9 two-pore domain potassium channel | Q9NPC2 | HEK293 KCNK9, FluxOR thallium flux fluorescence; stronger effect = lower value | B-score at 10 µM | 1.2% of 310,000 active | AID 488922;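 active means ratio B-score over 3 SD below the library mean, with starting fluorescence within 5 SD of its mean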;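 further: negative B-score means less thallium flux so channel inhibition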
KCNQ1 block = inhibitors of human KCNQ1 potassium channel. P51787. 1.3% of 310,000 active. CHO-K1 KCNQ1, FluxOR thallium flux fluorescence; stronger effect = higher value. B-score at 10 µM. AID 2642;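 active means compounds whose thallium flux B-score, printed positive for inhibition, exceeds three library SD while starting fluorescence stays within three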;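 further: channel opened by potassium depolarization with thallium stimulus after 20 min compound exposure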
KCNK9 inh conf = human KCNK9 inhibitor confirmation. 43% of 4,900 active. inhibition, % at 10 µM. shares compounds with KCNK9 block. HEK293 KCNK9 cells, FluxOR thallium flux fluorescence;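 active means thallium signal inhibited by more than 5 SD of the compound-free buffer control wells, on both duplicate plates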;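 further: 0% = assay buffer control wells without compound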
Kir2-1 spec = selectivity of KCNK9 modulators against mouse Kir2.1. shares compounds with KCNK9 block. Kir2.1 cells, FluxOR thallium flux fluorescence. inhibition, % at 10 µM. 4% of 4,900 active. AID 492993;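 active means thallium signal drop more than 5 SD beyond the mean of the no-compound control wells, seen in both duplicate plates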;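 further: signal is fluorescence rise after thallium addition divided by baseline fluorescence; plate controls were assay buffer only for no effect and full block by chlorpromazine control for full effect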
KCNK9 uninduced = non-induced cell nonspecific activity of KCNK9 modulators | inhibition, % at 10 µM | non-induced KCNK9-HEK293, FluxOR thallium flux | 40% of 4,900 active | shares compounds with KCNK9 block;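 active means thallium signal drop beyond 5 SD of the untreated control mean, on both duplicate plates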;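 further: plate controls were buffer only IC0 wells for no effect and SID17386958 at its maximal inhibitory level for full effect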
* hit, by the source's call; i = inactive; . = not tested or not shown; ! = not confirmed by another sample. In the library only some 3.7% were active in any assay of this set; here they are far more common.

SMILES | KCNQ1 act | KCNK3 inh | hERG rescue | Kir21 block | KCNK9 block | KCNQ1 block | KCNK9 inh conf | Kir2-1 spec | KCNK9 uninduced
CC(=O)N(C)c1ccc(OCC(O)COc2ccc(N(C)C(C)=O)cc2)cc1 | i | i | -6 | -0.03 | i | i | . | . | .
CN1CCN(CC(O)COC(c2ccccc2)c2ccccc2)CC1 (stereo not drawn) | i | i | -7 | -0.28 | i | i | . | . | .
Cc1ccc2nsnc2c1S(=O)(=O)N1CCN(Cc2ccc3c(c2)OCO3)CC1 | i | i | 0 | -1.4 | i | i | i | i | i
COc1ccc2c(c1)-c1c(sn(-c3ccc(OC)c(OC)c3)c1=S)C(C)(C)N2 | i | i | -4 | 1.7 | i | i | i | i | i
COCCN=c1scc(-c2ccco2)n1/N=C/c1ccc(O)c(O)c1O | . | i | . | . | . | . | . | . | .
CCCCOn1c(C)c(C(=O)OCC)c2c3nonc3ccc21 | i | i | -11 | 0.55 | -8.4* | i | 33%* | i | 32%*
COc1ccc(/C=C/c2nc(-c3ccccc3O)n[nH]2)cc1OC | i | i | 2 | -1.6 | i | i | i | i | i
CCc1ccc(NC(=S)Nc2cc(OC)c(NC(=O)C(C)C)cc2OC)cc1 | i | i | -12 | -0.06 | i | i | . | . | .
Cc1nn(-c2ccccc2)c(Cl)c1/C=N/NC(=O)c1ccco1 | i | i | -4 | -0.33 | -8.7* | i | 50%* | i | 28%*
O=C(NCCN1CCN(Cc2ccccc2)CC1)c1ccc(CS(=O)(=O)c2ccc(Br)cc2)o1 | i | i | -5 | -3.7 | i | i | . | . | .
Cc1cc(N/C=C(\C#N)S(=O)(=O)c2ccc(Cl)cc2)nc(C)n1 | i | i | -5 | -1.7 | i | i | . | . | .
COc1ccc(CCN(C)C(=O)c2cc(S(=O)(=O)N3CCCCCC3)ccc2OC)cc1OC | i | i | -9 | -2.6 | i | i | . | . | .
CCC(C)N(C(=O)Cn1nnc2ccccc21)C(C(=O)Nc1ccc(F)cc1)c1cccc(OC)c1 (stereo not drawn) | i | i | -4 | 1.3 | -9.2* | i | 36%* | i | i
CCc1ccccc1NC(=O)c1ccc(-n2c(C)ccc2C)cc1 | i | i | -6 | 0.9 | -8.5* | i | 32%* | i | i
CCOC(=O)c1c(NC(=O)c2cc(C)on2)c2cc([N+](=O)[O-])ccc2n1C | i | . | -7 | 0.23 | i | i | . | . | .
O=C(OCC(=O)N1CCCCCC1)c1ccc(Cl)c(S(=O)(=O)N2CCCC2)c1 | i | i | -4 | -1.5 | i | i | i | i | i
CCCOc1ccc(C(=O)C(CN2CCOCC2)c2ccccc2)cc1 (stereo not drawn) | i | i | -8 | -0.27 | i | i | i | i | i
CC(C)(C)c1cc(CN2CCN(CCO)CC2)cc(C(C)(C)C)c1O | i | i | -10 | -0.16 | i | i | . | . | .
CCOc1cc(C)c(Cl)cc1S(=O)(=O)NC1CC(C)(C)NC(C)(C)C1 | i | i | 1 | 0.06 | i | i | . | . | .
Cc1cccc(N2CCN(CC(=O)NCc3ccc(Cl)cc3)CC2)c1C | i | i | -15 | 0.21 | i | i | i | i | i
Cc1ccc(C(C)C)c(OCC(=O)Nc2ccc(N3CCOCC3)cc2N2CCOCC2)c1 | . | i | . | . | . | . | . | . | .
COn1c(SCc2ccc(Cl)cc2)nc2ccccc2c1=O | i | i | -21 | 0.15 | -18* | i | 66%* | i | 34%*
CCOc1ccc(S(=O)(=O)Nc2cc(C)ccn2)c2ccccc12 | i | i | -15 | -0.03 | i | i | i | i | i
CCc1cc(=O)[nH]c(SCc2cccnc2)n1 | i | i | -10 | 0.5 | i | i | . | . | .
COc1ccc(C(=O)NNC(=O)CCCCC(=O)NNC(=O)c2ccc(OC)cc2)cc1 | i | i | -9 | 0.2 | i | i | . | . | .
SMILES | KCNQ1 act | KCNK3 inh | hERG rescue | Kir21 block | KCNK9 block | KCNQ1 block | KCNK9 inh conf | Kir2-1 spec | KCNK9 uninduced
Fc1ccccc1OCCCCSc1ncccn1 | i | i | -14 | 1.2 | i | i | . | . | .
CC1CCCCC1NC(=O)c1cc2c(=O)n3ccccc3nc2n1C (stereo not drawn) | i | i | -11 | -0.25 | i | i | . | . | .
COCc1ccc(C(=O)N2CCCC(Nc3ccc4c(c3)OCCO4)C2)o1 (stereo not drawn) | i | i | -11 | 1.5 | i | i | i | i | i
COc1ccccc1CNC(=O)CN(C)S(=O)(=O)c1ccc2c(c1)c(=O)n(C)c(=O)n2C | i | i | -6 | 0.66 | i | i | . | . | .
O=C(CC(=O)c1ccccc1O)c1ccc(F)cc1 | i | i | -3 | 1.1 | i | i | . | . | .
O=[N+]([O-])c1ccc(S(=O)(=O)Nc2ccc3c(c2)OCCO3)cc1 | i | i | -10 | -0.25 | -8.1* | i | i | i | i
Cc1ccc(N=Cc2cc(Cc3ccccc3Cl)cc([N+](=O)[O-])c2O)c(O)c1 | i | i | -11 | 1.9 | -8.8* | i | i | i | 65%*
CN(C)CCCN1c2ccccc2Sc2ccc3ccccc3c21 | . | i | . | . | . | . | . | . | .
CC(C)Cc1nc(N2CCC(C(N)=O)CC2)c2nnn(Cc3ccccc3)c2n1 | i | i | -12 | -0.02 | i | i | . | . | .
CCOC(=O)C1=C(C)N=C2SC(CC)C(=O)N2C1c1cccc(F)c1 (stereo not drawn) | i | i | -12 | -1.1 | -12* | i | 36%* | i | 34%*
CC[C@]1(C(=O)OC)[C@H]2C(=O)N(C)C(=O)[C@H]2[C@H]2CN(C)C(=NC)N21 | . | i | . | . | . | . | . | . | .
NC(=O)N/N=C/c1c(O)ccc2oc3c(c12)CCCC3 | i | i | -14 | -0.39 | i | i | . | . | .
CCc1ccccc1NC(=O)c1cc([N+](=O)[O-])ccc1N1CCOCC1 | i | i | -5 | -0.24 | i | i | . | . | .
CC(=O)OC1CC(C)(C)N(OC(=O)CCCN2C(=O)c3ccccc3C2=O)C(C)(C)C1 | i | i | -6 | 1.8 | i | i | i | i | i
Cc1ccc(/C=C2\SC(=S)N(c3c(C)n(C)n(-c4ccccc4)c3=O)C2=O)cc1 | i | i | -7 | 1.1 | i | i | i | i | i
